Measured values published in ChEMBL document CHEMBL1127791, “Design, synthesis, and biological evaluation of cosalane, a novel anti-HIV agent which inhibits multiple features of virus reproduction” (J Med Chem, 1994).

How the values were obtained:
B(EBV+) = assay: Effective concentration required for antiviral activity against B(EBV+) cell line of AA5 cells of Human by XTT assay; assay type: functional, cell-based
Method in brief: (§1)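 Human T, B or macrophage-type cell lines were infected with HIV-1 RF in complete RPMI medium with serially diluted drug and cultured 6 days at 37 °C. Inhibition was read by XTT in cytopathically infected cells, or by supernatant RT activity or p24 ELISA in noncytopathically infected cells. EC₅₀ was calculated.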

CEM-SS [1] = assay: Effective concentration required for antiviral activity against HIV strain IIIB in CEM-SS cells by XTT assay; assay type: functional, cell-based; conditions: Homo sapiens
Method in brief: (§2)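 CEM-SS cells, 5000/well in RPMI 1640 with 5% FBS, 2 mM L-glutamine and gentamycin, were infected with each HIV strain at MOI 0.01 with serially diluted drug. They were incubated 6 days at 37 °C in 5% CO₂. Viability was read by XTT, and EC₅₀ for protection from virus-induced killing was calculated.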

CEM-SS [2] = assay: Effective concentration required for antiviral activity against T cell line of CEM-SS cells of Human by XTT assay; assay type: functional, cell-based; method in brief: as §1
BxT = assay: Effective concentration required for antiviral activity against BxT cell line of 174xCEM cells of Human by XTT assay; assay type: functional, cell-based; method in brief: as §1
[3] = test system: Human immunodeficiency virus; assay: Effective concentration required for antiviral activity against HIV strain G by XTT assay; assay type: functional, organism-based; conditions: Human immunodeficiency virus 1; method in brief: as §2
[4] = test system: Human immunodeficiency virus; assay: Effective concentration required for antiviral activity against HIV strain LAV by XTT assay; assay type: functional, organism-based; conditions: Human immunodeficiency virus 1; method in brief: as §2
[5] = test system: Human immunodeficiency virus; assay: Effective concentration required for antiviral activity against HIV strain MCK by XTT assay; assay type: functional, organism-based; conditions: Human immunodeficiency virus 1; method in brief: as §2
[6] = test system: Human immunodeficiency virus; assay: Effective concentration required for antiviral activity against HIV strain MN by XTT assay; assay type: functional, organism-based; conditions: Human immunodeficiency virus 1; method in brief: as §2
[7] = test system: Human immunodeficiency virus; assay: Effective concentration required for antiviral activity against HIV strain PM16 by XTT assay; assay type: functional, organism-based; conditions: Human immunodeficiency virus 1; method in brief: as §2
[8] = test system: Human immunodeficiency virus; assay: Effective concentration required for antiviral activity against HIV strain RF by XTT assay; assay type: functional, organism-based; conditions: Human immunodeficiency virus 1; method in brief: as §2
[9] = test system: Human immunodeficiency virus; assay: Effective concentration required for antiviral activity against HIV strain SKI by XTT assay; assay type: functional, organism-based; conditions: Human immunodeficiency virus 1; method in brief: as §2
[10] = test system: Human immunodeficiency virus; assay: Effective concentration required for antiviral activity against HIV strain VIHU (nonsyncytia inducing) by XTT assay; assay type: functional, organism-based; conditions: Human immunodeficiency virus 1
[11] = test system: Human immunodeficiency virus; assay: Effective concentration required for antiviral activity against HIV strain WEJO (syncytia inducing) by XTT assay; assay type: functional, organism-based; conditions: Human immunodeficiency virus 1
[12] = test system: Human immunodeficiency virus; assay: Effective concentration required for antiviral activity against HIV strain WOME (syncytia inducing) by XTT assay; assay type: functional, organism-based; conditions: Human immunodeficiency virus 1
[13] = test system: Human immunodeficiency virus 2; assay: Effective concentration required for antiviral activity against HIV strain MS (HIV-2) by XTT assay; assay type: functional, organism-based; method in brief: as §2
[14] = test system: Human immunodeficiency virus; assay: Effective concentration required for antiviral activity against HIV strain 205 by XTT assay; assay type: functional, organism-based; conditions: Human immunodeficiency virus 1; method in brief: as §2
[15] = test system: Human immunodeficiency virus; assay: Effective concentration required for antiviral activity against HIV strain 214 by XTT assay; assay type: functional, organism-based; conditions: Human immunodeficiency virus 1; method in brief: as §2
[16] = test system: Human immunodeficiency virus; assay: Effective concentration required for antiviral activity against HIV strain A17 (pyridinone-resistant strain) by XTT assay; assay type: functional, organism-based; conditions: Human immunodeficiency virus 1; method in brief: as §2
[17] = test system: Human immunodeficiency virus; assay: Effective concentration required for antiviral activity against HIV strain BAKI (syncytia inducing) by XTT assay; assay type: functional, organism-based; conditions: Human immunodeficiency virus 1
[18] = test system: Human immunodeficiency virus; assay: Effective concentration required for antiviral activity against HIV strain G9106 (AZT-resistant strain) by XTT assay; assay type: functional, organism-based; conditions: Human immunodeficiency virus 1; method in brief: as §2
MT4 = assay: Effective concentration required for antiviral activity against T (HTLV-1+)cell line of MT-4 cells of Human by XTT assay; assay type: functional, cell-based; method in brief: as §1
MT2 = assay: Effective concentration required for antiviral activity against HIV strain IIIB in MT-2 cells by XTT assay; assay type: functional, cell-based; conditions: Homo sapiens
Method in brief: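 HIV-1 IIIB was tested in MT-2 cells in a microtiter XTT cytopathicity assay. Serially diluted drug was added to cells infected at MOI 0.01 and incubated 6 days at 37 °C in 5% CO₂. EC₅₀ for cellular protection was calculated from XTT viability.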

PBL = assay: Effective concentration required for antiviral activity against lymphocyte cell line of PBL cells of Human by […]; assay type: functional, cell-based
Method in brief: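 PHA-stimulated fresh human PBLs were infected with clinical HIV-1 isolate WEJO in the presence of drug. Culture supernatants were assayed for RT and/or p24 by antigen-capture ELISA to give EC₅₀.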

U-937 = assay: Effective concentration required for antiviral activity against Macrophage cell line of U937 cells of Human by XTT assay; assay type: functional, cell-based; method in brief: as §1
[19] = test system: Human immunodeficiency virus; assay: Effective concentration required for antiviral activity against HIV strain TP1 by XTT assay; assay type: functional, organism-based; conditions: Human immunodeficiency virus 1; method in brief: as §2
M = assay: Effective concentration required for antiviral activity against M cell line of macrophage cells of Human by p24 ELISA

CC(C)CCCC(C)[C@H]1CC[C@H]2[C@@H]3CCC4C[C@@H](CCC=C(c5cc(Cl)c(O)c(C(=O)O)c5)c5cc(Cl)c(O)c(C(=O)O)c5)CC[C@]4(C)[C@H]3CC[C@]12C (stereo partly specified)
EC50 (B(EBV+)): 6.6 µM
EC50 (CEM-SS [1]): 6.8 µM
EC50 (CEM-SS [2]): 5.1 µM
EC50 (BxT): 6.1 µM
EC50 [3]: 2.2 µM
EC50 [4]: 14.4 µM
EC50 [5]: 2.1 µM
EC50 [6]: 8.8 µM
EC50 [7]: 6.6 µM
EC50 [8]: 1.7 µM
EC50 [9]: 20.6 µM
EC50 [10]: 80.2 µM
EC50 [11]: 44.8 µM
EC50 [12]: 69.9 µM
EC50 [13]: 22.5 µM
EC50 [14]: 6.7 µM
EC50 [15]: 7.1 µM
EC50 [16]: 4.3 µM
EC50 [17]: 48.1 µM
EC50 [18]: 6.6 µM
EC50 (MT4): 20 µM
EC50 (MT2): 3.4 µM
EC50 (PBL): 44.8 µM
EC50 (U-937): 7.4 µM
EC50 [19]: 6.5 µM
EC50 (M): 19.7 µM

Cc1cn([C@H]2C[C@H](N=[N+]=[N-])[C@@H](CO)O2)c(=O)[nH]c1=O [ZIDOVUDINE]
EC50 (B(EBV+)): 0.001 µM
EC50 (CEM-SS [1]): 0.004 µM
EC50 (CEM-SS [2]): 0.095 µM
EC50 (BxT): 0.055 µM
EC50 [3]: 0.002 µM
EC50 [4]: 0.008 µM
EC50 [5]: 0.002 µM
EC50 [6]: 0.004 µM
EC50 [7]: 0.011 µM
EC50 [9]: 0.013 µM
EC50 [10]: 0.02 µM
EC50 [11]: 0.018 µM
EC50 [12]: 0.006 µM
EC50 [13]: 0.002 µM
EC50 [14]: 0.009 µM
EC50 [15]: 0.009 µM
EC50 [16]: 0.002 µM
EC50 [17]: 0.01 µM
EC50 [18]: > 0.1 µM
EC50 (MT4): 0.085 µM
EC50 (MT2): 0.003 µM
EC50 (PBL): 0.029 µM
EC50 (U-937): 0.03 µM
EC50 [19]: 0.006 µM
EC50 (M): 0.015 µM
